# Experiments:
# [1] = target: RARα (Homo sapiens, UniProt P10276); experiment: Binding affinity for retinoic acid receptor RAR alpha
# [2] = target: RARβ (Homo sapiens, UniProt P10826); experiment: Binding affinity for retinoic acid receptor RAR beta
# [3] = target: RARγ (Homo sapiens, UniProt P13631); experiment: Binding affinity for retinoic acid receptor RAR gamma
# [4] = system: Rattus norvegicus; experiment: Mean number of tumors/rat after retinoid dose of 2 mmol/kg diet; format: functional
# [5] = system: Rattus norvegicus; experiment: Percentage of rats with tumor after retinoid dose of 2 mmol/kg diet; format: functional
# [6] = system: Rattus norvegicus; experiment: Latency in DMBA-induced mammary tumor in rat after retinoid dose of 2 mmol/kg diet; format: functional
# [7] = species: Rattus norvegicus; experiment: Percentage change in DMBA-induced mammary tumor in rats;no new tumors, partial regression in 6/8 tumors; format: functional
# Procedure, shortened: (§1)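 Rats bearing mammary tumors induced by dimethylbenz[a]anthracene (DMBA) 50 days earlier were fed the treatment retinoid in the diet for 10 days. Each group had three tumor-bearing rats, which were killed after the 10 days. Every tumor on each rat was measured to estimate the mean tumor volume for the group.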
# [8] = system: Rattus norvegicus; experiment: Final DMBA-induced mammary tumor volume in rat after retinoid treatment at 2 mmol/kg diet; format: functional; procedure, shortened: as §1
# [9] = system: Rattus norvegicus; experiment: Initial DMBA-induced mammary tumor volume in rat after retinoid treatment at 2 mmol/kg diet; format: functional; procedure, shortened: as §1
# [10] = species: Rattus norvegicus; experiment: Percentage change in DMBA-induced mammary tumor in rats;Two new tumors, partial regression in 10/14 tumors; format: functional; procedure, shortened: as §1
# [11] = species: Rattus norvegicus; experiment: Percentage change in DMBA-induced mammary tumor in rats; no new tumors, partial regression in 10/10 tumors; format: functional; procedure, shortened: as §1
# Sequence of RARα (P10276 whole entry, looked up): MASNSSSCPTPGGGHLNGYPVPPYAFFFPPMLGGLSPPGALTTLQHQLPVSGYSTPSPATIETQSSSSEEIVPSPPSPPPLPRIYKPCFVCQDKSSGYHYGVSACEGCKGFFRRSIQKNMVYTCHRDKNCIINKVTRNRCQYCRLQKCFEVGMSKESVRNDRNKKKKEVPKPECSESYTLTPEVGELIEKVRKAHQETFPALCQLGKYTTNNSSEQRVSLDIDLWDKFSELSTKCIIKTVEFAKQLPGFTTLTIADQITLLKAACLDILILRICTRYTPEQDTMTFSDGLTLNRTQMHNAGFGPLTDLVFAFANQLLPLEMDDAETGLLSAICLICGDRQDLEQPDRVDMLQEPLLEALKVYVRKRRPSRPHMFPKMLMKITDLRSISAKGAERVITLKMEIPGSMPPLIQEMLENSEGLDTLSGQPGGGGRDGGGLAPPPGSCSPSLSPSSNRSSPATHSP
# Sequence of RARβ (P10826 whole entry, looked up): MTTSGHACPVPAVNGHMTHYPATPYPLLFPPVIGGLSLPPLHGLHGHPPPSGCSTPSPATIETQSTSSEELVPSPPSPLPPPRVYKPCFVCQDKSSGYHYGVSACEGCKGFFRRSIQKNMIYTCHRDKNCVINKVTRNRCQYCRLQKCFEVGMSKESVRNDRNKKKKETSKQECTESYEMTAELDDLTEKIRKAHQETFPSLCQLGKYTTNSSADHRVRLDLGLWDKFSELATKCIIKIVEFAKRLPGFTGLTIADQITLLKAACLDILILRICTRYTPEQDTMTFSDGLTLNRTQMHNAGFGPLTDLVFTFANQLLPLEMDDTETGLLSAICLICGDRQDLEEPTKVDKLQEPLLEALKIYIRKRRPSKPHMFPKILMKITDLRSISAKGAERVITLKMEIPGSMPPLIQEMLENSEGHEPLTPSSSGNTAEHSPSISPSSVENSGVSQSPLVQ
# Sequence of RARγ (P13631 whole entry, looked up): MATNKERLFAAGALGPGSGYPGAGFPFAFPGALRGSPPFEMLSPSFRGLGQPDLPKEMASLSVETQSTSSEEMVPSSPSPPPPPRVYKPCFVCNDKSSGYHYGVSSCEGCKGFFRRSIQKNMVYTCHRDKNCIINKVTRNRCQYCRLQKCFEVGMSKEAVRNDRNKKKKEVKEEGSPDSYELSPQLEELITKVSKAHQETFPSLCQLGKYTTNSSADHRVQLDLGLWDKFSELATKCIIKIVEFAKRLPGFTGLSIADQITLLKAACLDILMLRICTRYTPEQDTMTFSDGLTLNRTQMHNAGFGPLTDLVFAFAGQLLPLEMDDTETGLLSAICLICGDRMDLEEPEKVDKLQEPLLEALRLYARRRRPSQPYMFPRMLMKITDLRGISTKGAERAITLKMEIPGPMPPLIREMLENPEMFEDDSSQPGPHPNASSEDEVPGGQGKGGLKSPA
Ki [1] [µM],Ki [2] [µM],Ki [3] [µM],Structure (SMILES),Activity [4],Activity [5] [%],Mean tumor atency [6] [days],Change [7] [%],Tumor volume [8] [cm*3],Tumor volume [9] [cm*3],Change [10] [%],Change [11] [%]
> 2.2,> 2.8,> 6,CC1=C(/C=C/C(C)=C/C=C/C(C)=C/C(=O)Nc2ccc(O[C@@H]3O[C@@H](C(=O)O)[C@@H](O)[C@H](O)[C@@H]3O)cc2)C(C)(C)CCC1,0.71,57,48,–,–,–,–,–
> 2.2,> 6,–,CC1=C(/C=C/C(C)=C/C=C/C(C)=C/C(=O)Nc2ccc(CC3OC(C(=O)O)C(O)C(O)C3O)cc2)C(C)(C)CCC1 (stereo not drawn),0.36,27,55,-21,0.23,0.29,–,–
> 2.2,> 2.8,> 6,CC1=C(/C=C/C(C)=C/C=C/C(C)=C/C(=O)Nc2ccc(O)cc2)C(C)(C)CCC1 [FENRETINIDE],–,–,–,–,0.12,0.16,-25,–
–,–,–,CC1=C(/C=C/C(C)=C/C=C/C(C)=C/C(=O)O)C(C)(C)CCC1 [TRETINOIN],–,–,–,–,0.56,0.94,–,-40

# Reference: ChEMBL document CHEMBL1134907, “An improved synthesis of the C-linked glucuronide of N-(4-hydroxyphenyl)retinamide” (Bioorg Med Chem Lett, 2002)
